Measured values from different studies.
Protocols differ between the studies behind these lines.
Target: Protein-tyrosine kinase 6 (PTK6, Homo sapiens, UniProt Q13882)

| Structure (SMILES) | read-out | action | method | concentration | endpoint | result |
| --- | --- | --- | --- | --- | --- | --- |
| C#Cc1n[nH]c2c(-c3cn([C@@H](C)c4ccccc4)c(=O)[nH]c3=O)cc(F)cc12 | enzyme activity | inhibitor |  | 0.1 µM | inhibition | 9.4% |
| O=c1[nH]c2ccccc2n1C1CCN(Cc2ccc(-c3[nH]c4cc5ncnc5cc4nc3-c3ccccc3)cc2)CC1 | cell-free assay |  |  | 0.5 µM | remaining signal | 91.1% |
| Cn1cncc1[C@@](O)(COc1ccc(C#N)cc1-c1ccc(OC(F)(F)F)cc1)c1ccc(C#N)cc1 | cell-free assay |  | competition with immobilised ligand | 1 µM | remaining binding | 100% |
| COc1cc(Nc2ncc(F)c(Nc3ccc4c(n3)NC(=O)C(C)(C)O4)n2)cc(OC)c1OC | binding |  |  | 10 µM | inhibition | 82% |
| Cn1cc(-c2cc(F)cc(N3CCn4c(cc5c4CCCC5)C3=O)c2CO)cc(Nc2ccc(N3CCN(C4COC4)CC3)cn2)c1=O | enzyme activity | inhibitor |  | 0.1 µM | inhibition | 10% |
| COc1ncccc1-c1cnn2ccc(N3CCN(C(=O)OC(C)C)CC3)nc12 | binding |  | competition with immobilised ligand | 1 µM | remaining binding | 61% |
| Cn1cc(-c2cccc(N3CCc4c(sc5c4CC(C)(C)C5)C3=O)c2CO)cc(Nc2ccncn2)c1=O | enzyme activity | inhibitor |  | 1 µM | inhibition | 1% |
| C#Cc1n[nH]c2c(-c3cn([C@@H](C)c4ccccn4)c(=O)[nH]c3=O)cc(F)cc12 | enzyme activity | inhibitor |  | 0.1 µM | inhibition | 5.5% |
| Cc1nn(C)cc1-c1nc2c(N3CCN(Cc4ccc(Cl)cc4)CC3)c(Cl)cnc2[nH]1 | binding |  | competition with immobilised ligand | 1 µM | remaining binding | 96% |
| CC(C)(C)c1cc(C=C(C#N)C#N)cc(Br)c1O | enzyme activity | inhibitor |  | 0.5 µM | remaining activity | 91.4% |
